From ChEMBL document CHEMBL1154674, “Synthesis and evaluation of three 18F-labeled aminophenylbenzothiazoles as amyloid imaging agents” (J Med Chem, 2009)

Key:
Assay type in all cases: ADME, organism-based, Macaca mulatta
[1] = Drug level in normal rhesus monkey pons assessed as standard uptake value at 109.4 MBq, iv after 27.5 mins by microPET; details: in vivo
[2] = Drug level in normal rhesus monkey pons assessed as standard uptake value at 109.4 MBq, iv after 75 mins by microPET; details: in vivo, 1.25 h
[3] = Drug level in normal rhesus monkey pons assessed as standard uptake value at 109.4 MBq, iv after 117 mins by microPET; details: in vivo, 1.95 h
[4] = Drug level in normal rhesus monkey cerebellum assessed as standard uptake value at 109.4 MBq, iv after 22.5 mins by microPET; details: in vivo, 0.375 h
How it was run: (§1)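 One normal rhesus monkey received each tracer via the vena saphena, with 1 day between injections. Dynamic μPET ran 180 min for 18F tracers (5×60 s, 5×120 s, 9×300 s, 12×600 s) and 90 min for the 11C tracer (5×60 s, 5×120 s, 9×300 s, 3×600 s). Filtered back-projection reconstruction (RAMP filter) was used. Time-activity curves were drawn to give regional SUV.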

[5] = Drug level in normal rhesus monkey frontal cortex assessed as standard uptake value at 109.4 MBq, iv after 3.5 mins by microPET; details: in vivo
How it was run: (§2)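 One normal rhesus monkey, each tracer given iv via the vena saphena (81.2, 96.3 or 109.4 MBq), with 1 day between tracer injections. Dynamic brain μPET over 180 min used frames of 5 × 60 s, 5 × 120 s, 9 × 300 s and 12 × 600 s. Images were reconstructed by filtered back projection with a RAMP filter. Regional time-activity curves were expressed as SUV.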

[6] = Drug level in normal rhesus monkey frontal cortex assessed as standard uptake value at 109.4 MBq, iv after 93 mins by microPET; details: in vivo, 1.55 h
[7] = Drug level in normal rhesus monkey thalamus assessed as standard uptake value at 109.4 MBq, iv after 22.5 mins by microPET; details: in vivo, 0.375 h
[8] = Drug level in normal rhesus monkey cerebellum assessed as standard uptake value at 109.4 MBq, iv after 12.5 mins by microPET; details: in vivo
[9] = Drug level in normal rhesus monkey white matter assessed as standard uptake value at 109.4 MBq, iv after 47.5 mins by microPET; details: in vivo
[10] = Drug level in normal rhesus monkey parietal cortex assessed as standard uptake value at 109.4 MBq, iv after 4.5 mins by microPET; details: in vivo, 0.075 h
[11] = Drug level in normal rhesus monkey pons assessed as standard uptake value at 81.2 MBq, iv after 8 mins by microPET; details: in vivo
[12] = Drug level in normal rhesus monkey pons assessed as standard uptake value at 81.2 MBq, iv after 37.5 mins by microPET; details: in vivo, 0.625 h
[13] = Drug level in normal rhesus monkey parietal cortex assessed as standard uptake value at 81.2 MBq, iv after 52.5 mins by microPET; details: in vivo, 0.875 h
[14] = Drug level in normal rhesus monkey frontal cortex assessed as standard uptake value at 81.2 MBq, iv after 155 mins by microPET; details: in vivo
[15] = Drug level in normal rhesus monkey white matter assessed as standard uptake value at 81.2 MBq, iv after 0.5 mins by microPET; details: in vivo
[16] = Drug level in normal rhesus monkey white matter assessed as standard uptake value at 81.2 MBq, iv after 8 mins by microPET; details: in vivo
[17] = Drug level in normal rhesus monkey cerebellum assessed as standard uptake value at 81.2 MBq, iv after 17.5 mins by microPET; details: in vivo; how it was run: as §2
[18] = Drug level in normal rhesus monkey cerebellum assessed as standard uptake value at 152.9 MBq, iv after 3.5 mins by microPET; details: in vivo; how it was run: as §1
[19] = Drug level in normal rhesus monkey cerebellum assessed as standard uptake value at 152.9 MBq, iv after 12 mins by microPET; details: in vivo, 0.2 h; how it was run: as §1
[20] = Drug level in normal rhesus monkey cerebellum assessed as standard uptake value at 152.9 MBq, iv after 37.5 mins by microPET; details: in vivo, 0.625 h; how it was run: as §1
[21] = Drug level in normal rhesus monkey cerebellum assessed as standard uptake value at 152.9 MBq, iv after 42.5 mins by microPET; details: in vivo; how it was run: as §1
[22] = Drug level in normal rhesus monkey white matter assessed as standard uptake value at 152.9 MBq, iv after 0.5 mins by microPET; details: in vivo
[23] = Drug level in normal rhesus monkey white matter assessed as standard uptake value at 152.9 MBq, iv after 8 mins by microPET; details: in vivo
[24] = Drug level in normal rhesus monkey white matter assessed as standard uptake value at 152.9 MBq, iv after 14 mins by microPET; details: in vivo
[25] = Drug level in normal rhesus monkey white matter assessed as standard uptake value at 152.9 MBq, iv after 57.5 mins by microPET; details: in vivo
[26] = Drug level in normal rhesus monkey pons assessed as standard uptake value at 152.9 MBq, iv after 32.5 mins by microPET; details: in vivo
[27] = Drug level in normal rhesus monkey pons assessed as standard uptake value at 152.9 MBq, iv after 85 mins by microPET; details: in vivo
[28] = Drug level in normal rhesus monkey parietal cortex assessed as standard uptake value at 96.3 MBq, iv after 42.5 mins by microPET; details: in vivo
[29] = Drug level in normal rhesus monkey parietal cortex assessed as standard uptake value at 96.3 MBq, iv after 175 mins by microPET; details: in vivo
[30] = Drug level in normal rhesus monkey thalamus assessed as standard uptake value at 96.3 MBq, iv after 27.5 mins by microPET; details: in vivo
[31] = Drug level in normal rhesus monkey pons assessed as standard uptake value at 96.3 MBq, iv after 27.5 mins by microPET; details: in vivo
[32] = Drug level in normal rhesus monkey thalamus assessed as standard uptake value at 96.3 MBq, iv after 1.5 mins by microPET; details: in vivo, 0.025 h
[33] = Drug level in normal rhesus monkey thalamus assessed as standard uptake value at 96.3 MBq, iv after 3.5 mins by microPET; details: in vivo
[34] = Drug level in normal rhesus monkey thalamus assessed as standard uptake value at 96.3 MBq, iv after 10 mins by microPET; details: in vivo
[35] = Drug level in normal rhesus monkey thalamus assessed as standard uptake value at 96.3 MBq, iv after 105 mins by microPET; details: in vivo, 1.75 h
[36] = Drug level in normal rhesus monkey cerebellum assessed as standard uptake value at 96.3 MBq, iv after 0.5 mins by microPET; details: in vivo; how it was run: as §2
[37] = Drug level in normal rhesus monkey pons assessed as standard uptake value at 96.3 MBq, iv after 85 mins by microPET; details: in vivo
[38] = Drug level in normal rhesus monkey cerebellum assessed as standard uptake value at 96.3 MBq, iv after 85 mins by microPET; details: in vivo; how it was run: as §2
[39] = Drug level in normal rhesus monkey frontal cortex assessed as standard uptake value at 96.3 MBq, iv after 3.5 mins by microPET; details: in vivo
[40] = Drug level in normal rhesus monkey white matter assessed as standard uptake value at 96.3 MBq, iv after 2.5 mins by microPET; details: in vivo

## Nc1ccc2nc(-c3ccc([18F])cc3)sc2c1
[1]
  SUV: 4.78
[2]
  SUV: 4.79
[3]
  SUV: 4.76
[4]
  SUV: 4.4
[5]
  SUV: 4.99
[6]
  SUV: 4.25
[7]
  SUV: 5.55
[8]
  SUV: 5.33
[9]
  SUV: 3.53
[10]
  SUV: 5.12

## CNc1ccc2nc(-c3ccc([18F])cc3)sc2c1
[11]
  SUV: 5.089
[12]
  SUV: 5.487
[13]
  SUV: 3.552
[14]
  SUV: 4.381
[15]
  SUV: 0.621
[16]
  SUV: 3.412
[17]
  SUV: 2.753

## [11CH3]Nc1ccc(-c2nc3ccc(O)cc3s2)cc1 [PITTSBURGH COMPOUND B]
[18]
  SUV: 2.17
[19]
  SUV: 2.252
[20]
  SUV: 0.996
[21]
  SUV: 0.936
[22]
  SUV: 0.038
[23]
  SUV: 1.421
[24]
  SUV: 1.428
[25]
  SUV: 0.957
[26]
  SUV: 1.365
[27]
  SUV: 0.718

## CN(C)c1ccc2nc(-c3ccc([18F])cc3)sc2c1
[28]
  SUV: 1.79
[29]
  SUV: 1.17
[30]
  SUV: 2.31
[31]
  SUV: 1.61
[32]
  SUV: 1.55
[33]
  SUV: 2
[34]
  SUV: 2.12
[35]
  SUV: 2.08
[36]
  SUV: 0.54
[37]
  SUV: 2.06
[38]
  SUV: 1.03
[39]
  SUV: 1.39
[40]
  SUV: 0.94
